Measured values as given in ChEMBL document CHEMBL1821632 (2011).
The source made the active and inactive calls. The rule behind the calls is not given here.

Key:
Lipid bilayer [1] = experiment: Binding affinity to dipalmitoyl phosphatidyl choline lipid bilayer assessed as decrease in pre-transition temperature at compound to lipid molar ratio of 1:5 by DSC technique
Outline: (§1)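 DPPC bilayers carried additive at additive:lipid molar ratios of 0:100, 1:5, 1:2 or 1:1. Samples were degassed under vacuum and scanned by DSC from 20 to 60 °C at 10 °C/h. The pre-transition and main transition (Tm) temperatures were read from the thermograms and compared with the additive-free lipid.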

Sperm [2] = experiment: (§2) Antifertility activity against goat epididymis sperm cells assessed as loss of sperm motility at 1.25 mM by Sander-Cramer test; type: functional; conditions: Capra hircus
Outline: (§3)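 Sperm came from the cauda epididymis of goats. Tissue pieces were allowed to settle out, and the cells were washed, pelleted and resuspended in buffer. Cells were diluted in Dulbecco buffer (control) or in 1.25 mM drug solution. Motility was scored by the Sander-Cramer method, examining at least six microscope fields per slide at 1 h and 2 h of incubation.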

Lipid bilayer [3] = experiment: Binding affinity to dipalmitoyl phosphatidyl choline lipid bilayer assessed as decrease in pre-transition temperature at compound to lipid molar ratio of 1:1 by DSC technique; outline: as §1
Lipid bilayer [4] = experiment: Binding affinity to dipalmitoyl phosphatidyl choline lipid bilayer assessed as decrease in pre-transition temperature by DSC technique
Lipid bilayer [5] = experiment: Binding affinity to dipalmitoyl phosphatidyl choline lipid bilayer assessed as decrease in main transition temperature at compound to lipid molar ratio of 1:5 by DSC technique; outline: as §1
Lipid bilayer [6] = experiment: Binding affinity to dipalmitoyl phosphatidyl choline lipid bilayer assessed as decrease in main transition temperature by DSC technique
Sperm [7] = experiment: Antifertility activity against goat epididymis sperm cells assessed as inhibition of sperm motility at 1.25 mM after 1 hr by Sander-Cramer test; type: functional; conditions: Capra hircus; outline: as §3
Lipid bilayer [8] = experiment: Binding affinity to dipalmitoyl phosphatidyl choline lipid bilayer assessed as decrease in main transition temperature at compound to lipid molar ratio of 1:1 by DSC technique; outline: as §1
[9] = as §2; type: functional, Capra hircus; outline: as §3

| Compound | Activity (Lipid bilayer [1]) | inhibition (Sperm [2]) | Activity (Lipid bilayer [3]) | Activity (Lipid bilayer [4]) | Tm (Lipid bilayer [5]) | Tm (Lipid bilayer [6]) | inhibition (Sperm [7]) | Tm (Lipid bilayer [8]) | Activity [9] |
| --- | --- | --- | --- | --- | --- | --- | --- | --- | --- |
| CCOC(=O)C1=C(C)NC(C)=C(C(=O)OCC)C1c1ccccc1O | Active | Active | Active | Active |  |  |  |  |  |
| CCOC(=O)C1=C(C)NC(C)=C(C(=O)OCC)C1c1ccc(O)cc1 | Active |  | Active | Active | 4.25 °C | 4.25 °C | Active | 4.25 °C |  |
| O=C(O)c1cc(/N=N/c2ccc(S(=O)(=O)Nc3ccccn3)cc2)ccc1O | Active |  | Active | Active |  |  |  |  |  |
| COC(=O)C1=C(C)NC(C)=C(C(=O)OC)C1c1ccccc1[N+](=O)[O-] | Active |  | Active | Active |  |  |  |  |  |
| CCOC(=O)C1=C(C)NC(C)=C(C(=O)OCC)C1c1ccc(Cl)cc1 | Active |  | Active | Active |  |  |  |  | 25% |
| CCOC(=O)C1=C(C)NC(C)=C(C(=O)OCC)C1c1ccccc1 | Active |  | Active | Active |  |  |  |  | 25% |
